In the library only some 0.77% were active in any assay of this set; here they are far more common.
mIAP activ: increases mouse intestinal alkaline phosphatase activity; muIAP, CDP-Star luminescence, 30 min; hits give high values; 1 = vehicle-only enzyme signal, 0 = enzyme-free wells; activation factor at 10 µM; 330,000 tested, 0.24% active; AID 2805;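 active = activation factor of at least 2 at 20 µM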
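System: Mouse IAP enzyme | Also added: CDP-Star substrate | Dosing: Compounds dispensed in DMSO | Schedule: 30 min enzyme-substrate-compound incubation at room temperature | Technique: Chemiluminescence readout | Control set: DMSO-only wells and no-enzyme negative control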
hIAP block: blocks human intestinal alkaline phosphatase; P09923; purified IAP, CDP-Star luminescence, 30 min; 330,000 tested, 0.12% active; inhibition, % at 10 µM;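 active = inhibition reaching a set limit with compound at 10 µM in the primary screen, cut at about 35% in these data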;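 also: plate controls were DMSO wells with enzyme for no effect and no-enzyme buffer wells for full effect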
Target sequence (P09923 whole entry, looked up): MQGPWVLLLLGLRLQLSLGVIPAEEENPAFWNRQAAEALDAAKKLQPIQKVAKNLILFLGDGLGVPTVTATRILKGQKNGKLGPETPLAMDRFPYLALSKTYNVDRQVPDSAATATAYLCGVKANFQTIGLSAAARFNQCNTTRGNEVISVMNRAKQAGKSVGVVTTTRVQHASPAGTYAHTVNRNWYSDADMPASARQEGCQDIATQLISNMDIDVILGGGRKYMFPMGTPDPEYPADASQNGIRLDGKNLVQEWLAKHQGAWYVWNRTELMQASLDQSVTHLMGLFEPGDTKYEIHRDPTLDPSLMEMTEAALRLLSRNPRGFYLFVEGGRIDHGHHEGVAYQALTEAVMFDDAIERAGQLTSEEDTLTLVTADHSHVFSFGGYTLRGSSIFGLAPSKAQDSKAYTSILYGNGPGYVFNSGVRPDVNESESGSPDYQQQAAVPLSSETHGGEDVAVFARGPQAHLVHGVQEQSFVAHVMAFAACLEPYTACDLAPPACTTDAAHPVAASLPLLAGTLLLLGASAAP
mIAP block: blocks mouse intestinal alkaline phosphatase; purified mouse IAP, CDP-Star luminescence, 30 min; inhibition, % at 10 µM; 330,000 tested, 0.2% active; AID 2806;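 active = inhibition of at least 40% at 10 µM in the primary screen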;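 also: plate controls were DMSO with enzyme for no effect and no enzyme wells for full effect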
bIAP inh: intestinal alkaline phosphatase (bovine) inhibition | purified bovine IAP, CDP-star luminescence, 30 min | inhibition, % at 20 µM | 190,000 tested, under 10 active;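 active = over 50% inhibition of intestinal alkaline phosphatase at 20 µM in the single-dose screen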
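test system = bovine IAP enzyme | medium = DEA buffer 100 mM, pH 9.8, with MgCl2 1.0 mM, ZnCl2 0.02 mM | detection = luminescence | dosing = single compound dose of 20 µM, 2% DMSO final | incubation = 30 min reaction at room temperature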
hIAP act: increases human intestinal alkaline phosphatase activity; 330,000 tested, 0.16% active; P09923; AID 2524; purified human IAP, CDP-Star luminescence, 30 min; hits give high values; 1 = vehicle-only enzyme, 0 = enzyme-free background; activation factor at 10 µM;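 active = activation factor of the enzyme at least 2-fold when tested at 20 µM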
bIAP act: increases bovine intestinal alkaline phosphatase activity. activation factor at 20 µM. purified bovine IAP, CDP-star luminescence, 30 min; hits give high values; fold of DMSO-control signal, blank-subtracted. 200,000 tested, 0.17% active. AID 1016;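 active = activation factor of 2 or more at 20 µM, a signal rise over negative controls twice the positive control's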
hIAP act conf: human IAP activation confirmation | shares compounds with hIAP act | purified IAP, CDP-Star luminescence, 30 min; hits give low values | activation (%Activity, negative = activation), % at 8.3 µM | 880 tested, 10% active;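 active = at least twofold enzyme activation in any of six single-dose repeats, which the averaged readout prints as negative percent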
Numbers without * were called inactive; / = no result shown.

SMILES	mIAP activ	hIAP block	mIAP block	bIAP inh	hIAP act	bIAP act	hIAP act conf
CCCN(CC1CCCO1)C(=O)CCc1nnc(CCc2ccc(OC)cc2)o1 (stereo unspecified)	0.98	-22	2	/	1.2	/	/
CCC(C)(C)NC(=O)C(c1ccccc1F)N(C(=O)c1ccn[nH]1)c1ccccc1 (stereo unspecified)	1.3	-20	-29	13	1.2	0.9	/
O=C1S/C(=C\c2cccs2)C(=O)N1c1ccc(O)cc1	0.94	-17	6	/	1.2	/	/
CCN1CCCC1CNC(=O)CN(C)S(=O)(=O)c1ccc(Cl)cc1 (stereo unspecified)	0.96	9	4	/	0.91	/	/
O=C(O)c1ccccc1C(=O)Nc1cc(-c2ccccc2)[nH]n1	0.89	39*	12	/	0.61	/	62
CCOc1cccc(/C=N/NC(=O)c2cc(-c3cccn3C)n[nH]2)c1O	0.79	-162	21	-12	2.6*	1.1	23
Fc1ccccc1Nc1nc2ccccc2o1	1	-4	-1	/	1	/	/
CN(Cc1ccccc1)C(=O)c1[nH]cnc1C(=O)Nc1ccc(Cl)cc1	0.97	-46	3	/	1.5	/	/
Cc1ccc(OCCNS(=O)(=O)c2ccc(N3CCCC3=O)cc2)cc1	0.98	36*	2	24	0.64	0.8	-70
CC(NC(=S)NC1CCC(C(C)(C)C)CC1)c1ccccc1 (stereo unspecified)	4.5*	-101	-348	/	2*	/	-111*
COc1ccc(N2CCN(CCNC(=O)CCC(=O)NNc3nc4ccccc4c4nc(C)nn34)CC2)cc1	0.9	-145	10	/	2.5*	/	-24
CC(C)(C)c1ccc(C(=O)Nc2ccc(CN3CCS(=O)(=O)CC3)cc2)cc1	0.96	39*	4	/	0.61	/	-54
CCc1ccc(C(C)NC(=S)NC2CCCCC2)cc1 (stereo unspecified)	1.2	8	-25	/	0.92	/	/
COc1ccc(NCC(=O)Nc2cccc(C(F)(F)F)c2)cc1S(=O)(=O)N1CCOCC1	1.1	2	-8	/	0.98	/	/
CC(=O)c1c(C)[nH]c(C(=O)OCC(=O)c2ccc(C)s2)c1C	0.94	-10	6	/	1.1	/	/
COc1ccc(-c2cc(C(=O)NNC(=O)c3csc(N4CCOCC4)n3)c3ccccc3n2)cc1OC	0.88	-135	12	/	2.4*	/	0
N#CCCn1cc(C(=O)O)c(-c2ccc3ccccc3c2)n1	1	2	-4	/	0.98	/	/
Cc1cccc(C(=O)OC(C)C(=O)N2CCN(Cc3ccccc3)CC2)c1 (stereo unspecified)	0.96	-16	4	/	1.2	/	/
CC(NC(=O)c1ccc2nc[nH]c2c1)c1ccccc1 (stereo unspecified)	0.96	-139	4	-11	2.4*	1.1	-4
COc1ccc(C(=O)N=C2CCC(C#N)=C3c4cc(OC)c(OC)cc4CCN23)cc1	1.1	-106	-12	34	2.1*	0.7	9
COc1ccc(NC(=O)/C(C#N)=C\c2ccc(N3CCOCC3)o2)cc1	0.8	39*	20	40	0.61	0.6	2
Cc1nn(Cc2ccc(Cl)cc2Cl)c(C)c1NC(=O)c1sc2ccccc2c1Cl	0.96	1	4	13	0.99	0.9	/
COc1ccccc1N1CCN(C(=O)c2ccc3c(c2)CCN3S(C)(=O)=O)CC1	1	-11	0	/	1.1	/	/
O=C(Nc1nccs1)c1ccc(CSc2ccccc2)o1	1	8	0	/	0.92	/	/
C=CCn1c(CNS(=O)(=O)c2ccc(F)cc2)n[nH]c1=S	1.1	9	-6	/	0.91	/	/
SMILES	mIAP activ	hIAP block	mIAP block	bIAP inh	hIAP act	bIAP act	hIAP act conf
CCCCCCc1nc(C(N)=O)c2[nH]c(=O)n(-c3ccccc3F)c2n1	1.1	-110	-9	/	2.1*	/	-15
Cc1nc2c3ccccc3nc(NNC(=O)CCC(=O)N3CCC(C)CC3)n2n1	0.98	-133	2	/	2.3*	/	1
NS(=O)(=O)c1ccc(NC(=O)c2cc(-c3ccccc3O)n[nH]2)cc1	0.77	-103	23	/	2*	/	8
Cc1cccc(N2CCN(c3ccc4cc(S(=O)(=O)N5CCCCC5)ccc4n3)CC2)c1C	0.93	2	7	/	0.98	/	/
FC(F)(F)c1cccc(CNC(=S)Nc2ccccc2)c1	1.3	-8	-34	26	1.1	0.7	/
O=C(c1cc(Cl)ccc1O)N1CCN(S(=O)(=O)c2cccs2)CC1	0.95	6	5	/	0.94	/	/
COc1ccc(NC(=O)c2cc(-c3ccc(C)cc3O)n[nH]2)c(OC)c1	0.98	-106	2	/	2.1*	/	-37
CCc1nc2c3cnn(-c4cc(Cl)ccc4C)c3ncn2n1	0.88	73*	12	-4	0.27	1	-31
Nc1ccc(-c2c3ccc(=O)cc-3oc3cc(O)ccc23)cc1C(=O)O	0.74	36*	26	/	0.64	/	64
COc1ccc(-c2ccc(OC)cc2C(=O)O)cc1	0.95	36*	5	4	0.64	1	15
COc1cc(/C=C2/C(=O)NN(c3cccc(Cl)c3)C2=O)cc(OC)c1O	0.77	50*	23	/	0.5	/	9
CSCCC(NS(=O)(=O)c1ccccc1F)C(=O)NNC(=O)c1csc(N2CCOCC2)n1 (stereo unspecified)	0.71	-164	29	/	2.6*	/	72
Cc1nn(CC(=O)O)c(C)c1NC(=O)c1cccs1	1	42*	-2	/	0.58	/	14
COc1ccc(-n2nc3ccc(NS(C)(=O)=O)cc3n2)cc1Cl	1.1	38*	-9	6	0.62	0.9	1
Nc1ccc(C(=O)OCC(=O)N2c3ccccc3Sc3ccccc32)cc1[N+](=O)[O-]	/	/	/	-2	/	1	/
CC(Cc1ccc(Cl)cc1)N1CCC(n2nccc2NC(=O)C2CCCC2)CC1 (stereo unspecified)	1.8	-128	-83	/	2.3*	/	-3
COc1cc(CNCc2ccccn2)ccc1OCc1ccc(Cl)cc1	1.1	-20	-14	12	1.2	0.9	/
O=C(/C=C/c1ccccc1O)c1ccco1	0.78	42*	22	/	0.58	/	-104*
Cc1ccc(/C=N/NC(=O)c2cc(-c3ccc(C)o3)[nH]n2)cc1	0.87	-107	13	/	2.1*	/	6
Cc1cccc(OCC(=O)Nc2ccncc2)c1C	1.1	-6	-13	/	1.1	/	/
O=C(CCCC(=O)N/N=C\c1ccccn1)N/N=C\c1ccccn1	1	-102	-4	-6	2*	1.1	2
Cc1cc(NS(=O)(=O)c2ccc(NC(=O)C(C(C)C)N3C(=O)c4ccccc4C3=O)cc2)nc(C)n1 (stereo unspecified)	1	39*	-1	-3	0.61	1	-41
Cc1cccc(NC(=O)c2cc(-c3cc(C)c(C)cc3O)n[nH]2)c1	1	-78	-2	/	1.8	/	/
CC1=C(C/C=C(\C)CCC[C@H](C)CCC[C@H](C)CCCC(C)C)C(=O)c2ccccc2C1=O	1	-17	-3	/	1.2	/	/

Screens: PubChem, Sanford-Burnham Center for Chemical Genomics
